The values below come from ChEMBL document CHEMBL3774346, “Rational design, synthesis and biological evaluation of 1,3,4-oxadiazole pyrimidine derivatives as novel pyruvate dehydrogenase complex E1 inhibitors” (Bioorg Med Chem, 2016).

Experiment [1] in a line: Inhibition of Escherichia coli PDHc-E1 expressed in Escherichia coli TB1 using sodium pyruvate as substrate and ThDP after 3 mins by 2,6-DCPIP based microplate reader method. In short, it runs like this: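 The enzyme (7.1 µM) was preincubated 3 min at 37 °C with varied inhibitor in 50 mM K3PO4 pH 7.2, 2.0 mM pyruvate and 0.8 mM 2,6-DCPIP. ThDP (0–200 µM) started the reaction, read as A600 decrease. IC50 came from a Hill fit of initial rates.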

Experiment [2] is described as follows: Antibacterial activity against Synechocystis sp. PCC 6803. The class given is functional.
Experiment [3] deals with Alternaria solani. The experiment is described as follows: Antifungal activity against Alternaria solani at 100 ug/ml. The class given is functional.
Experiment [4] is described as follows: Antibacterial activity against Synechocystis sp. PCC 6803 at 10 uM. The class given is functional.
In experiment [5] the test system is Rhizoctonia solani. The experiment is described as follows: Antifungal activity against Rhizoctonia solani at 100 ug/ml. The class given is functional.
In experiment [6] the test system is Colletotrichum orbiculare. The experiment is described as follows: Antifungal activity against Colletotrichum orbiculare at 100 ug/ml. The class given is functional.
Experiment [7] has as its system Botrytis cinerea. The experiment is described as follows: Antifungal activity against Botrytis cinerea at 100 ug/ml. The class given is functional.
Experiment [8] concerns Escherichia coli. The experiment is described as follows: Inhibition of Escherichia coli PDHc-E1 expressed in Escherichia coli TB1 at 100 uM using sodium pyruvate as substrate after 3 mins by 2,6-DCPIP based microplate reader method.
Experiment [9] concerns the target T1, Pyruvate dehydrogenase E1 component subunit alpha, somatic form, mitochondrial (Sus scrofa) (UniProt P29804).
T1 sequence (whole entry): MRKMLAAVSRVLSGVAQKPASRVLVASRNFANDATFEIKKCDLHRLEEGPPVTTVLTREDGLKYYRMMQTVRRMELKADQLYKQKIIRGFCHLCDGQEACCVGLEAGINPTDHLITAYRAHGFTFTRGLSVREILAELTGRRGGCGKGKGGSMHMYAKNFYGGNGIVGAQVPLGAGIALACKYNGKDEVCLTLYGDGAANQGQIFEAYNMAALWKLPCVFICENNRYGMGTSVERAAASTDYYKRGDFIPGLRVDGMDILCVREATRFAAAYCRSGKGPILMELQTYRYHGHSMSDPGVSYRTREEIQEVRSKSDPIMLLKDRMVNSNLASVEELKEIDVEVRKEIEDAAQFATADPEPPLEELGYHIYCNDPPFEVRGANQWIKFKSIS
The experiment is described as follows: Inhibition of pig heart PDHc-E1 using sodium pyruvate as substrate at 100 uM after 3 mins by 2,6-DCPIP based microplate reader method.

For the compound `Cc1ncc(Cn2cc(CSc3nnc(-c4ccc(F)cc4)o3)nn2)c(N)n1`, half-maximal inhibition in experiment [1] (IC50) was put at 9.11 µM. For the same compound, in experiment [2], the midpoint of the response, the EC50, lay at 5.34 µM. The inhibition at 100 µg/mL was found to be 44% in experiment [3], 0% in experiment [5], 32% in [6] and 60% in [7]. The same compound had an inhibition at 10 µM in experiment [4] of 90%.
`Cc1ncc(Cn2cc(CSc3nnc(-c4ccc(Cl)cc4)o3)nn2)c(N)n1` yielded a half-inhibitory concentration (IC50) in experiment [1] of 7.08 µM. It took 5.25 µM to reach a half-maximal effect in [2] (EC50). The inhibition at 100 µg/mL amounted to 60% in experiment [3], 46% in experiment [5], 52% in [6] and 45% in [7]. The inhibition at 10 µM in experiment [4] was determined as 90%.
For `Cc1ncc(Cn2cc(CSc3nnc(-c4ccccc4)o3)nn2)c(N)n1`, in [1], the IC50 turned out to be 7.87 µM. The compound also returned an EC50 in experiment [2] of 5.15 µM. The inhibition at 100 µg/mL in [3] was determined as 47%; in experiment [5] it was 30%; in experiment [6], 40%; in [7], 60%. The same compound gave an inhibition at 10 µM in experiment [4] of 90%.
For `CNc1nc(C)c(-c2nnc(SCc3cn(Cc4cnc(C)nc4N)nn3)o2)s1`, the inhibition was 100% in experiment [8] and 15.6% in experiment [9]. In experiment [1], the midpoint of inhibition, the IC50, lay at 6.62 µM. Besides, the EC50 in [2] was found to be 1.51 µM. The inhibition at 100 µg/mL in [3] was 44%; in [5], 11%; in [6], 26%; in [7], 31%. In [4], the inhibition at 10 µM was determined as 90%.
Take `Cc1ncc(Cn2cc(CSc3nnc(-c4sc(N)nc4C(F)(F)F)o3)nn2)c(N)n1`: the figures for the inhibition in experiment [8] and in experiment [9] were 100% and 28.3%, respectively. In addition, the IC50 in [1] is 3.94 µM. The compound further came in with an EC50 in experiment [2] of 1.61 µM. Also, the inhibition at 100 µg/mL in experiment [3] came out at 53%; in [5], 11%; in [6] it was 25%; in [7], 60%. This compound also showed an inhibition at 10 µM in experiment [4] of 90%.
`Cc1ncc(Cn2cc(CSc3nnc(-c4cccc([N+](=O)[O-])c4)o3)nn2)c(N)n1` displayed an IC50 in experiment [1] of 10.4 µM. For the same compound, in experiment [2], it took 5.14 µM to reach a half-maximal effect (EC50). The inhibition at 100 µg/mL in experiment [3] was determined as 48%; in [5], 60%; in experiment [6], 40%; in experiment [7], 59%. In addition, in experiment [4], 10 µM produced 90% inhibition.
`Cc1ncc(Cn2cc(CSc3nnc(-c4sc(N)nc4C(F)(F)F)n3N)nn2)c(N)n1`: in experiment [1], half-maximal inhibition (IC50) required 5.03 µM. This compound showed an EC50 in [2] of 3.24 µM. Also, the inhibition at 100 µg/mL in [3] amounted to 21%; in experiment [5], 11%; in [6], 35%; in [7], 20%. Further, testing at 10 µM in [4] gave an inhibition of 90%.
In experiment [1], `CNc1nc(C)c(-c2nnc(SCc3cn(Cc4cnc(C)nc4N)nn3)n2N)s1` yielded a concentration for half-maximal inhibition (IC50) of 11.1 µM. In experiment [2], this compound gave a concentration for a half-maximal effect (EC50) of 2.99 µM. Besides, the inhibition at 100 µg/mL in experiment [3] worked out at 25%; in experiment [5], 17%; in experiment [6], 16%; in experiment [7], 11%. The compound further registered an inhibition at 10 µM in experiment [4] of 90%.
In [1], `Cc1ncc(Cn2cc(CSc3nnc(-c4cc([N+](=O)[O-])cc([N+](=O)[O-])c4)o3)nn2)c(N)n1` returned an IC50 of 8.61 µM. This compound registered an EC50 in experiment [2] of 2.33 µM. Also, the inhibition at 100 µg/mL in [3] stood at 30%; in experiment [5] it was 30%; in [6], 33%; in [7], 41%. In addition, the inhibition at 10 µM in experiment [4] worked out at 90%.
With `Cc1ncc(Cn2cc(CSc3nnc(-c4ccc([N+](=O)[O-])cc4)o3)nn2)c(N)n1`, in [1], the IC50 came out at 7.59 µM. The compound further gave an EC50 in experiment [2] of 9.04 µM. Besides, the inhibition at 100 µg/mL in [3] came out at 60%; in experiment [5] it was 55%; in [6] it was 35%; in [7], 45%.
`Cc1ncc(Cn2cc(COc3ccc([N+](=O)[O-])cc3)nn2)c(N)n1` returned an IC50 in experiment [1] of 8.8 µM. Moreover, in experiment [2], the EC50 was above 50 µM. The compound also had an inhibition at 10 µM in experiment [4] below 30%.
On to `Cc1ncc(Cn2cc(CSc3nnc(-c4ccc([N+](=O)[O-])cc4Cl)o3)nn2)c(N)n1`, for which, in [1], half-maximal inhibition (IC50) required 12.8 µM. Besides, the response in experiment [2] was half-maximal at 6.37 µM (EC50). Further, the inhibition at 100 µg/mL in experiment [3] was 35%; in [5], 46%; in experiment [6], 38%; in experiment [7], 54%.
In experiment [1], `Cc1ncc(Cn2cc(CSc3nnc(-c4ccccc4F)o3)nn2)c(N)n1` came in with an IC50 of 19.2 µM. For the same compound, the EC50 in experiment [2] was determined as 8.05 µM. Further, the inhibition at 100 µg/mL in [3] was 40%; in experiment [5], 0%; in experiment [6] it was 32%; in experiment [7], 28%.
Turning to `Cc1ncc(Cn2cc(CSc3nnc(-c4ccccc4Cl)o3)nn2)c(N)n1`, the IC50 in experiment [1] was 12.4 µM. The 50% effective concentration (EC50) in [2] came out at 2.28 µM.
As for `CNc1nc(C(F)(F)F)c(-c2nnc(SCc3cn(Cc4cnc(C)nc4N)nn3)n2N)s1`, in experiment [1], the IC50 is 15.7 µM. The same compound came in with an EC50 in [2] of 9.86 µM. Also, the inhibition at 100 µg/mL in experiment [3] is 21%; in experiment [5] it was 11%; in [6], 28%; in experiment [7] it was 8%.
In turn, `Cc1ncc(Cn2cc(COc3ccc(Cl)cc3)nn2)c(N)n1` had an IC50 in experiment [1] of 26.4 µM. In experiment [2], the EC50 is above 50 µM. The compound further registered an inhibition at 10 µM in [4] below 30%.
With `Cc1ncc(Cn2cc(CSc3nnc(-c4ccc(C(F)(F)F)cc4)o3)nn2)c(N)n1`, the IC50 in [1] turned out to be 15.9 µM. In experiment [2], this compound displayed an EC50 of 5.35 µM. Besides, the inhibition at 100 µg/mL was 35% in experiment [3], 0% in [5], 45% in [6] and 45% in [7]. Also, in experiment [4], at 10 µM the inhibition was 90%.
As for `Cc1ncc(Cn2cc(CSc3nnc(-c4sc(N)nc4C)n3N)nn2)c(N)n1`, the IC50 in experiment [1] amounted to 7.02 µM. In [2], a half-maximal effect (EC50) was put at 2.3 µM. Also, the inhibition at 100 µg/mL came out at 29% in experiment [3], 16% in [5], 26% in experiment [6] and 16% in experiment [7]. Moreover, the inhibition at 10 µM in [4] is 90%.
Consider `Cc1ncc(Cn2cc(COc3ccc(Cl)cc3Cl)nn2)c(N)n1`, for which the IC50 in experiment [1] came to 18.7 µM. The compound also showed an EC50 in experiment [2] above 50 µM. Also, the inhibition at 10 µM in experiment [4] was below 30%.
Take `Cc1ncc(Cn2cc(CSc3nnc(-c4ccc(Cl)cc4Cl)o3)nn2)c(N)n1`: in experiment [1], the IC50 came out at 13.2 µM. In experiment [2], this compound registered an EC50 of 5.99 µM.
In the case of `Cc1ncc(Cn2cc(COc3ccccc3[N+](=O)[O-])nn2)c(N)n1`, the IC50 in [1] is 36.3 µM. Moreover, the EC50 in experiment [2] was above 50 µM. In experiment [4], this compound registered an inhibition at 10 µM below 30%.
Regarding `Cc1ncc(Cn2cc(CSc3nnc(-c4ccccc4[N+](=O)[O-])o3)nn2)c(N)n1`, the IC50 in experiment [1] worked out at 9.84 µM. This compound registered an EC50 in experiment [2] of 4.76 µM. Moreover, the inhibition at 100 µg/mL was determined as 58% in [3], 40% in experiment [5], 48% in experiment [6] and 54% in experiment [7]. The inhibition at 10 µM in experiment [4] was 90%.
In [1], `Cc1ncc(Cn2cc(COc3ccccc3)nn2)c(N)n1` registered an IC50 of 55.1 µM. In experiment [2], the EC50 is above 50 µM. The compound also registered an inhibition at 10 µM in experiment [4] below 30%.
Take `Cc1ncc(Cn2cc(CSc3nnc(-c4sc(N)nc4C)o3)nn2)c(N)n1`: the inhibition was 100% in [8] and 27.1% in [9]. The same compound showed an IC50 in experiment [1] of 4.36 µM. This compound showed an EC50 in experiment [2] of 1.63 µM. Further, the inhibition at 100 µg/mL turned out to be 56% in experiment [3], 11% in experiment [5], 24% in [6] and 31% in experiment [7]. Besides, the inhibition at 10 µM in experiment [4] stood at 90%.

One may read the IC50 as the concentration needed to halve the response being measured. Low values mean higher potency, high ones lower potency. A word on the EC50: it is the concentration at which the effect is half-maximal. A high value points to weaker potency. As a reminder, the inhibition is the drop in the measured response relative to a control, in per cent. A lower inhibition goes with little suppression.
